How the values were obtained:
[1] = target: T1, Alpha-1D adrenergic receptor (Rattus norvegicus, UniProt P23944); test: Antagonist activity at alpha-1D adrenoreceptor in Sprague-Dawley rat thoracic aorta assessed as inhibition of noradrenaline-induced tissue contraction after 30 mins by Schild plot analysis; conditions: read-out: pA2 (converted)
T1 sequence (P23944 whole entry): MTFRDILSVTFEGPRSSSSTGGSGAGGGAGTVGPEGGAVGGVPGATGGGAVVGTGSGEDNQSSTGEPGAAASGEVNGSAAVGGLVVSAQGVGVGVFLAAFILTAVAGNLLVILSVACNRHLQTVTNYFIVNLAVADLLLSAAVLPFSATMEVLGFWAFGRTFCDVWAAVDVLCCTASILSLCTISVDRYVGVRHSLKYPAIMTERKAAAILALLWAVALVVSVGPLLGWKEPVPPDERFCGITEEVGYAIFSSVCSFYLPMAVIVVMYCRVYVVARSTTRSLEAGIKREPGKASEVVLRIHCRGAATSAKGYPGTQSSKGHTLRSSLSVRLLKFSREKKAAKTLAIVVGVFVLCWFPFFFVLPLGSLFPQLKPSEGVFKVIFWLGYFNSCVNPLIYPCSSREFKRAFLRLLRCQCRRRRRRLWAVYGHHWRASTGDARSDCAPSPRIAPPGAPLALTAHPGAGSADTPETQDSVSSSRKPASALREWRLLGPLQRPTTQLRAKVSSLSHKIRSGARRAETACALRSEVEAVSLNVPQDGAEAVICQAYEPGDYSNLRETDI
In short: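 Endothelium-denuded helicoid aortic strips, about 1.5 cm, with denudation confirmed by absent acetylcholine relaxation. Strips were equilibrated ≥1 h at 1 g tension and cumulative (−)-noradrenaline curves recorded, the first two discarded and the third taken as control; a fourth followed 30 min antagonist equilibration. pA₂ from Schild plot, 3−5 repeats per concentration.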

[2] = target: T2, Alpha-1D adrenergic receptor (Homo sapiens, UniProt P25100); test: Displacement of [3H]prazosin from human alpha-1D adrenoreceptor expressed in CHO cells after 30 mins; assay type: cell-based
T2 sequence (P25100 whole entry): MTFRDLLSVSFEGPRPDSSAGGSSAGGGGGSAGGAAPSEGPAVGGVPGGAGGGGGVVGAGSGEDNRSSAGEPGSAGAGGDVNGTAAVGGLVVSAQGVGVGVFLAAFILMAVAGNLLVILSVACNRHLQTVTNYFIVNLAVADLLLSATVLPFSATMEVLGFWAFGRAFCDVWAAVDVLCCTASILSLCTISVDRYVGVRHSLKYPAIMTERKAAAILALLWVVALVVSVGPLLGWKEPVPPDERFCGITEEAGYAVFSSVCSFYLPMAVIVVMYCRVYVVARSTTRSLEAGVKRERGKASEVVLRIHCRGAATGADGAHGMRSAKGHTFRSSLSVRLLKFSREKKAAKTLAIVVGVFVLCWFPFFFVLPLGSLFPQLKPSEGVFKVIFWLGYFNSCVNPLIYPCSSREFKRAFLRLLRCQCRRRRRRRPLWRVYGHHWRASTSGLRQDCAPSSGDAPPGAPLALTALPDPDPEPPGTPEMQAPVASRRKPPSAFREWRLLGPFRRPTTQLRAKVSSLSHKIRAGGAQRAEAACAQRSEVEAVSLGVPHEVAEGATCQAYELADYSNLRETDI
In short: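 Membranes from CHO cells expressing each α₁-AR subtype, incubated 30 min at 25 °C in 50 mM Tris HCl pH 7.7 with 10 μM pargyline and 0.1% ascorbic acid, plus 0.5 nM [³H]prazosin and varying test compound concentrations. Nonspecific binding was defined with 1 μM prazosin.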

[3] = target: T3, 5-hydroxytryptamine receptor 1A (Rattus norvegicus, UniProt P19327); test: Displacement of [3H]-8-OHDPAT from 5-HT1A receptor in rat hippocampal membranes after 30 mins; assay type: cell membranes, Hippocampus, Membrane
T3 sequence (P19327 whole entry): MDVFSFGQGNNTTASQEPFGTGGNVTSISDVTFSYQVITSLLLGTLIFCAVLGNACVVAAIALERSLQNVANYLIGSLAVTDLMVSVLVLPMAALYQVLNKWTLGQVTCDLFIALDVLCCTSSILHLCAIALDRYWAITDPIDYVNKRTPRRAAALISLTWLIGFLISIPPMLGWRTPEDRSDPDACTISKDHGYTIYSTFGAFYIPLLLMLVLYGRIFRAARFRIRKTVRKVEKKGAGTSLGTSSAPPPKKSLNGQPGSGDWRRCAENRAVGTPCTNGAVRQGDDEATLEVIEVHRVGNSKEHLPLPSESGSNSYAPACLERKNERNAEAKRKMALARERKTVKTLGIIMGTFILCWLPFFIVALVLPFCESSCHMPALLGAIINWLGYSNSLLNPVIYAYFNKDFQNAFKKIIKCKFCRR

[4] = target: T4, Alpha-1B adrenergic receptor (Rattus norvegicus, UniProt P15823); test: Antagonist activity at alpha-1B adrenoreceptor in Sprague-Dawley rat spleen assessed as inhibition of phenylephrine-induced tissue contraction after 30 mins by Schild plot analysis; conditions: read-out: pA2 (converted)
T4 sequence (P15823 whole entry): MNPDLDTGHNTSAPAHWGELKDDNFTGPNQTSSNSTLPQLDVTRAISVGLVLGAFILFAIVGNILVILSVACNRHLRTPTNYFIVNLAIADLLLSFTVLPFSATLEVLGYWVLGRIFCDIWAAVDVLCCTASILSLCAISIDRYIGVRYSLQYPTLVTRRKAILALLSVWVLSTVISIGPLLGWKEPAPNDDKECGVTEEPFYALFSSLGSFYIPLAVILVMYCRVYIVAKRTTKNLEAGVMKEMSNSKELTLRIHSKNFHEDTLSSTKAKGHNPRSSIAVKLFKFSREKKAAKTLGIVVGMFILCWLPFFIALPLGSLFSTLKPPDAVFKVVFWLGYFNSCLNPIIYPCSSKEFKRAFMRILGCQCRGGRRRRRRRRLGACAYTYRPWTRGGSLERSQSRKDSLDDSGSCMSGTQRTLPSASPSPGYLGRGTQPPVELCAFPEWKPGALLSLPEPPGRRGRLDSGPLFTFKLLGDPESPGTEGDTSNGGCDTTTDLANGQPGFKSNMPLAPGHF
In short: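 Spleen from 250−300 g rats in gassed physiological salt solution with desipramine 0.01 μM and propranolol 1 μM. Isometric cumulative phenylephrine curves were run at 30 min intervals, the first discarded and the second taken as control, then a new curve after 30 min antagonist equilibration. pA₂ from Schild plot, at least three antagonist concentrations, each tested 3−5 times.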

Kb [1] [nM] | Ki [2] [nM] | Ki [3] [nM] | Kb [4] [nM] | SMILES
2.4 | 12.9 | 110 | 0.832 | COc1ccc2c(c1OCCNC[C@H]1COc3ccccc3O1)NCC2.Cl.Cl
0.977 | 1.91 | 2.57 | 2.09 | COc1ccc2ccoc2c1OCCNC[C@H]1COc2ccccc2O1.Cl
0.263 | 2.24 | 46.8 | 3.24 | COc1ccc2c(c1OCCNC[C@H]1COc3ccccc3O1)OCC2.Cl
3.02 | 631 | 339 | 17 | COc1ccc2cc[nH]c2c1OCCNC[C@H]1COc2ccccc2O1

Reference: ChEMBL document CHEMBL2417545, “6-methoxy-7-benzofuranoxy and 6-methoxy-7-indolyloxy analogues of 2-[2-(2,6-Dimethoxyphenoxy)ethyl]aminomethyl-1,4-benzodioxane (WB4101):1 discovery of a potent and selective α1D-adrenoceptor antagonist” (J Med Chem, 2013)
